Data reported in ChEMBL document CHEMBL3352568, “Synthesis and evaluation of in vitro antimycobacterial activity of novel 1H-benzo[d]imidazole derivatives and analogues” (Eur J Med Chem, 2015).
≈ marks a conversion by molar mass, not a printed value.

What was measured:
[1] = system: Mycobacterium tuberculosis; assay: Antimicrobial activity against Mycobacterium tuberculosis Spec. 192 by two-fold serial dilution method; assay type: functional
In short: (§1)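 Classical test-tube successive two-fold dilution in Youmans' modification of Proskauer and Beck liquid medium with 10% bovine serum. Inocula from 14-day-old cultures. Compounds dissolved in ethylene glycol (stock 10 mg/mL), diluted in medium to 0.75–100 µg/mL. Incubated at 37 °C. MIC is the lowest concentration inhibiting growth relative to a compound-free control.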

[2] = system: Mycobacterium tuberculosis; assay: Antimicrobial activity against Mycobacterium tuberculosis H37Rv by two-fold serial dilution method; assay type: functional; in short: as §1
[3] = system: Mycobacterium tuberculosis; assay: Antimicrobial activity against Mycobacterium tuberculosis Spec. 210 by two-fold serial dilution method; assay type: functional; in short: as §1
A549 = assay: Cytotoxicity against human A549 cells assessed as growth inhibition after 120 hrs by MTT assay; assay type: functional, cell-based; settings: A549, 120 h
In short: (§2)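 A549 cells were seeded at 4x10^3/well in RPMI1640 with 10% FBS and penicillin/streptomycin and attached overnight. Compounds were added from DMSO stocks at 200-fold concentration, with DMSO-only controls, and cells were exposed continuously for 120 h at 37 °C in 5% CO2. MTT (4 mg/mL in PBS) was added for 4 h, formazan dissolved in DMSO, and A540 read versus untreated cells. IC50 was taken as 50% growth inhibition; at least two independent experiments in duplicate.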

LLC-PK1 = assay: Cytotoxicity against pig LLC-PK1 cells assessed as growth inhibition after 120 hrs by MTT assay; assay type: cell-based; settings: Sus scrofa, LLC-PK1, 120 h
In short: as §2, with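 “LLC-PK1” for “A549”, “1.25x10^4/well” for “4x10^3/well”, “Medium 199” for “RPMI1640”, “3%” for “10%”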

NC(=O)c1cnccn1 [PYRAZINAMIDE]
MIC [1]: 25 µg/mL (≈ 203 µM) | MIC [2]: 25 µg/mL (≈ 203 µM) | MIC [3]: > 400 µg/mL

Cc1cc2nc(CCCc3ccccc3)[nH]c2cc1C
MIC [1]: 6.2 µg/mL (≈ 23.5 µM) | MIC [2]: 6.2 µg/mL (≈ 23.5 µM) | MIC [3]: 6.2 µg/mL (≈ 23.5 µM)

Fc1ccc2[nH]c(CCC3CCCCC3)nc2c1
MIC [1]: 3.1 µg/mL (≈ 12.6 µM) | MIC [2]: 3.1 µg/mL (≈ 12.6 µM) | MIC [3]: 3.1 µg/mL (≈ 12.6 µM)

Cc1cc2nc(CCCC3CCCCC3)[nH]c2cc1C
MIC [1]: 6.2 µg/mL (≈ 22.9 µM) | MIC [2]: 25 µg/mL (≈ 92.4 µM) | MIC [3]: 6.2 µg/mL (≈ 22.9 µM)

Clc1cc2nc(CCC3CCCCC3)[nH]c2cc1Cl
IC50 (A549): 11.1 µM | IC50 (LLC-PK1): 9.62 µM | MIC [1]: 0.75 µg/mL (≈ 2.52 µM) | MIC [2]: 0.75 µg/mL (≈ 2.52 µM) | MIC [3]: 0.75 µg/mL (≈ 2.52 µM)

NNC(=O)c1ccncc1 [ISONIAZID]
MIC [1]: 12.5 µg/mL (≈ 91.1 µM) | MIC [2]: 12.5 µg/mL (≈ 91.1 µM) | MIC [3]: 25 µg/mL (≈ 182 µM)

Cc1cc2nc(CCC3CCCCC3)[nH]c2cc1C
IC50 (A549): 11.2 µM | IC50 (LLC-PK1): 43.9 µM | MIC [1]: 0.75 µg/mL (≈ 2.93 µM) | MIC [2]: 0.75 µg/mL (≈ 2.93 µM) | MIC [3]: 0.75 µg/mL (≈ 2.93 µM)

Brc1cnc2[nH]c(-c3cc(-c4ccccc4)ccn3)nc2c1
MIC [1]: 25 µg/mL (≈ 71.2 µM) | MIC [2]: 25 µg/mL (≈ 71.2 µM) | MIC [3]: 25 µg/mL (≈ 71.2 µM)

Clc1ccc2[nH]c(CCC3CCCCC3)nc2c1
IC50 (A549): 10.9 µM | IC50 (LLC-PK1): 17.1 µM | MIC [1]: 0.75 µg/mL (≈ 2.85 µM) | MIC [2]: 0.75 µg/mL (≈ 2.85 µM) | MIC [3]: 0.75 µg/mL (≈ 2.85 µM)

Clc1ccc2[nH]c(-c3cc(-c4ccccc4)ccn3)nc2c1
MIC [1]: 12.5 µg/mL (≈ 40.9 µM) | MIC [2]: 12.5 µg/mL (≈ 40.9 µM) | MIC [3]: 6.2 µg/mL (≈ 20.3 µM)

Fc1ccc2[nH]c(CCCc3ccccc3)nc2c1
MIC [1]: 50 µg/mL (≈ 197 µM) | MIC [2]: 12.5 µg/mL (≈ 49.2 µM) | MIC [3]: 50 µg/mL (≈ 197 µM)

Fc1ccc2[nH]c(CCCC3CCCCC3)nc2c1
MIC [1]: 6.2 µg/mL (≈ 23.8 µM) | MIC [2]: 6.2 µg/mL (≈ 23.8 µM) | MIC [3]: 6.2 µg/mL (≈ 23.8 µM)

Cc1ccc2[nH]c(-c3cc(-c4ccccc4)ccn3)nc2c1
MIC [1]: 6.2 µg/mL (≈ 21.7 µM) | MIC [2]: 3.1 µg/mL (≈ 10.9 µM) | MIC [3]: 3.1 µg/mL (≈ 10.9 µM)

c1ccc(-c2ccnc(-c3nc4cccnc4[nH]3)c2)cc1
MIC [1]: 12.5 µg/mL (≈ 45.9 µM) | MIC [2]: 12.5 µg/mL (≈ 45.9 µM) | MIC [3]: 12.5 µg/mL (≈ 45.9 µM)

CO[C@H]1/C=C/O[C@@]2(C)Oc3c(C)c(O)c4c(O)c(c(/C=N/N5CCN(C)CC5)c(O)c4c3C2=O)NC(=O)/C(C)=C\C=C\[C@H](C)[C@H](O)[C@@H](C)[C@@H](O)[C@@H](C)[C@H](OC(C)=O)[C@@H]1C [RIFAMPIN]
MIC [1]: 1.2 µg/mL (≈ 1.46 µM) | MIC [2]: 1.2 µg/mL (≈ 1.46 µM) | MIC [3]: 2.5 µg/mL (≈ 3.04 µM)

c1ccc(-c2ccnc(-c3nc4ccccc4[nH]3)c2)cc1
MIC [1]: 6.2 µg/mL (≈ 22.9 µM) | MIC [2]: 12.5 µg/mL (≈ 46.1 µM) | MIC [3]: 6.2 µg/mL (≈ 22.9 µM)

Brc1ccc2[nH]c(CCC3CCCCC3)nc2c1
IC50 (A549): 13.4 µM | IC50 (LLC-PK1): 32.6 µM | MIC [1]: 0.75 µg/mL (≈ 2.44 µM) | MIC [2]: 0.75 µg/mL (≈ 2.44 µM) | MIC [3]: 0.75 µg/mL (≈ 2.44 µM)

Cc1cc2nc(-c3cc(-c4ccccc4)ccn3)[nH]c2cc1C
MIC [1]: 12.5 µg/mL (≈ 41.8 µM) | MIC [2]: 25 µg/mL (≈ 83.5 µM) | MIC [3]: 12.5 µg/mL (≈ 41.8 µM)

CS(=O)(=O)n1c(CCCc2ccccc2)nc2cc(F)ccc21
MIC [1]: 50 µg/mL (≈ 150 µM) | MIC [2]: 50 µg/mL (≈ 150 µM) | MIC [3]: 50 µg/mL (≈ 150 µM)

Brc1ccc2[nH]c(-c3cc(-c4ccccc4)ccn3)nc2c1
MIC [1]: 12.5 µg/mL (≈ 35.7 µM) | MIC [2]: 12.5 µg/mL (≈ 35.7 µM) | MIC [3]: 6.5 µg/mL (≈ 18.6 µM)

c1ccc(-c2ccnc(-c3nc4ccncc4[nH]3)c2)cc1
MIC [1]: 12.5 µg/mL (≈ 45.9 µM) | MIC [2]: 12.5 µg/mL (≈ 45.9 µM) | MIC [3]: 3.1 µg/mL (≈ 11.4 µM)

O=S(=O)(c1ccccc1)n1c(CCCc2ccccc2)nc2cc(F)ccc21
MIC [1]: 100 µg/mL (≈ 254 µM) | MIC [2]: 100 µg/mL (≈ 254 µM) | MIC [3]: 50 µg/mL (≈ 127 µM)

Clc1cc2nc(CCCC3CCCCC3)[nH]c2cc1Cl
MIC [1]: 6.2 µg/mL (≈ 19.9 µM) | MIC [2]: 12.5 µg/mL (≈ 40.2 µM) | MIC [3]: 6.2 µg/mL (≈ 19.9 µM)

Fc1ccc2[nH]c(-c3cc(-c4ccccc4)ccn3)nc2c1
MIC [1]: 12.5 µg/mL (≈ 43.2 µM) | MIC [2]: 6.2 µg/mL (≈ 21.4 µM) | MIC [3]: 6.2 µg/mL (≈ 21.4 µM)

Clc1cc2nc(CCCc3ccccc3)[nH]c2cc1Cl
MIC [1]: 6.2 µg/mL (≈ 20.3 µM) | MIC [2]: 6.2 µg/mL (≈ 20.3 µM) | MIC [3]: 6.2 µg/mL (≈ 20.3 µM)

O=[N+]([O-])c1ccc2[nH]c(CCC3CCCCC3)nc2c1
MIC [1]: 3.1 µg/mL (≈ 11.3 µM) | MIC [2]: 3.1 µg/mL (≈ 11.3 µM) | MIC [3]: 3.1 µg/mL (≈ 11.3 µM)

Cc1ccc2[nH]c(CCC3CCCCC3)nc2c1
MIC [1]: 1.5 µg/mL (≈ 6.19 µM) | MIC [2]: 1.5 µg/mL (≈ 6.19 µM) | MIC [3]: 1.5 µg/mL (≈ 6.19 µM)

Cc1ccc2[nH]c(CCCc3ccccc3)nc2c1
MIC [1]: 6.2 µg/mL (≈ 24.8 µM) | MIC [2]: 25 µg/mL (≈ 99.9 µM) | MIC [3]: 100 µg/mL (≈ 399 µM)
